Test results from ChEMBL document CHEMBL3421570, “Combinatorial Libraries As a Tool for the Discovery of Novel, Broad-Spectrum Antibacterial Agents Targeting the ESKAPE Pathogens” (J Med Chem, 2015).
≈ marks a conversion by molar mass, not a printed value. Calls of active or inactive are those of the source. No cut-off for these calls is given here.

Tests used:
[1] = tested on: Enterococcus faecium; test: Antimicrobial activity against Enterococcus faecium assessed as inhibition of microbial growth at 45 uM after 24 hrs; assay type: functional, organism-based
In short: (§1)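 Broth microdilution single-concentration read: overnight cultures diluted 1:1000, compound in DMF (≤2.0%) added, 37°C for 24 h, growth inhibition scored visually by lack of turbidity; triplicate. Gram-positives grown in TSB, Gram-negatives in LB.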

[2] = tested on: Staphylococcus aureus; test: Antimicrobial activity against Staphylococcus aureus assessed as inhibition of microbial growth at 45 uM after 24 hrs; assay type: functional, organism-based; in short: as §1
[3] = tested on: Klebsiella pneumoniae; test: Antimicrobial activity against Klebsiella pneumoniae assessed as inhibition of microbial growth at 45 uM after 24 hrs; assay type: functional, organism-based; in short: as §1
[4] = tested on: Acinetobacter baumannii; test: Antimicrobial activity against Acinetobacter baumannii assessed as inhibition of microbial growth at 45 uM after 24 hrs; assay type: functional, organism-based; in short: as §1
[5] = tested on: Pseudomonas aeruginosa; test: Antimicrobial activity against Pseudomonas aeruginosa assessed as inhibition of microbial growth at 45 uM after 24 hrs; assay type: functional, organism-based; in short: as §1
[6] = tested on: Enterobacter cloacae; test: Antimicrobial activity against Enterobacter cloacae assessed as inhibition of microbial growth at 45 uM after 24 hrs; assay type: functional, organism-based; in short: as §1
[7] = tested on: Enterococcus faecium; test: Antimicrobial activity against Enterococcus faecium assessed as inhibition of microbial growth after 24 hrs; assay type: functional
In short: (§2)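 Broth microdilution against multidrug-resistant clinical ESKAPE isolates. Overnight cultures (TSB for Gram-positives, LB for Gram-negatives) diluted 1:1000 in fresh medium, compound in DMF (≤2.0% DMF) added at decreasing concentrations, 37°C.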

[8] = tested on: Staphylococcus aureus; test: Antimicrobial activity against Staphylococcus aureus assessed as inhibition of microbial growth after 24 hrs; assay type: functional; in short: as §2
[9] = tested on: Klebsiella pneumoniae; test: Antimicrobial activity against Klebsiella pneumoniae assessed as inhibition of microbial growth after 24 hrs; assay type: functional; in short: as §2
[10] = tested on: Acinetobacter baumannii; test: Antimicrobial activity against Acinetobacter baumannii assessed as inhibition of microbial growth after 24 hrs; assay type: functional; in short: as §2
[11] = tested on: Pseudomonas aeruginosa; test: Antimicrobial activity against Pseudomonas aeruginosa assessed as inhibition of microbial growth after 24 hrs; assay type: functional; in short: as §2
[12] = tested on: Enterobacter cloacae; test: Antimicrobial activity against Enterobacter cloacae assessed as inhibition of microbial growth after 24 hrs; assay type: functional; in short: as §2
[13] = tested on: Enterobacter cloacae; test: Antimicrobial activity against Enterobacter cloacae isolate 1446 assessed as inhibition of microbial growth in presence of 100 uM efflux pump inhibitor reserpine after 24 hrs; assay type: functional, organism-based
[14] = tested on: Enterococcus faecium; test: Bactericidal activity against Enterococcus faecium after 24 hrs; assay type: functional
[15] = tested on: Staphylococcus aureus; test: Bactericidal activity against Staphylococcus aureus after 24 hrs; assay type: functional
[16] = tested on: Klebsiella pneumoniae; test: Bactericidal activity against Klebsiella pneumoniae after 24 hrs; assay type: functional
[17] = tested on: Acinetobacter baumannii; test: Bactericidal activity against Acinetobacter baumannii after 24 hrs; assay type: functional
[18] = tested on: Pseudomonas aeruginosa; test: Bactericidal activity against Pseudomonas aeruginosa after 24 hrs; assay type: functional
[19] = tested on: Enterobacter cloacae; test: Bactericidal activity against Enterobacter cloacae after 24 hrs; assay type: functional
[20] = tested on: Staphylococcus aureus; test: Effect on bacterial density of methicillin-resistant Staphylococcus aureus at MIC measured over 2 hrs period by time kill assay; assay type: functional, organism-based
[21] = tested on: Staphylococcus aureus; test: Bactericidal activity against methicillin-resistant Staphylococcus aureus assessed as cell survival recovery at MIC measured after drug wash out after 120 mins by time kill assay; assay type: functional
In short: (§3)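 MRSA from stationary phase was regrown 3 h in TSB and seeded at OD600 0.5. […] After 120 min, cells were centrifuged and washed, serially diluted and plated for CFU. Percent recovery is relative to no-drug controls.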

[22] = tested on: Staphylococcus aureus; test: Bactericidal activity against methicillin-resistant Staphylococcus aureus at MIC measured after drug wash out after 120 mins by time kill assay; assay type: functional; in short: as §3
[23] = tested on: Enterococcus faecium; test: Antibiofilm activity against Enterococcus faecium incubated for 24 hrs followed by biofilm resuspension in PBS and measured after 24 hrs; assay type: functional
In short: (§4)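 Biofilms grown 24 h in 96-well plates from overnight cultures standardized to OD600 0.5 in fresh medium (human serum only for S. aureus; TSB for Gram-positives, LB for Gram-negatives). Medium then replaced with fresh medium containing a concentration range above and below MIC, 37°C overnight. After 24 h biofilm resuspended in PBS, serially diluted, plated in duplicate, CFU counted after 24 h at 37°C. Activity relative to untreated; three technical replicates; MBEC50 reported.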

[24] = tested on: Staphylococcus aureus; test: Antibiofilm activity against Staphylococcus aureus incubated for 24 hrs followed by biofilm resuspension in PBS and measured after 24 hrs; assay type: functional; in short: as §4
[25] = tested on: Klebsiella pneumoniae; test: Antibiofilm activity against Klebsiella pneumoniae incubated for 24 hrs followed by biofilm resuspension in PBS and measured after 24 hrs; assay type: functional; in short: as §4
[26] = tested on: Acinetobacter baumannii; test: Antibiofilm activity against Acinetobacter baumannii incubated for 24 hrs followed by biofilm resuspension in PBS and measured after 24 hrs; assay type: functional; in short: as §4
[27] = tested on: Pseudomonas aeruginosa; test: Antibiofilm activity against Pseudomonas aeruginosa incubated for 24 hrs followed by biofilm resuspension in PBS and measured after 24 hrs; assay type: functional; in short: as §4
[28] = tested on: Enterobacter cloacae; test: Antibiofilm activity against Enterobacter cloacae incubated for 24 hrs followed by biofilm resuspension in PBS and measured after 24 hrs; assay type: functional; in short: as §4
[29] = tested on: A549; test: Cytotoxicity against human A549 cells after 48 hrs by MTT assay; assay type: cell-based; settings: A549, 48 h
In short: (§5)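 A549 cells grown in F-12K with L-glutamine, 10% FBS, 1% penicillin-streptomycin, seeded at 1.0 × 10^5 ml−1, allowed to adhere 24 h (37°C, 5% CO2), then exposed to compound in 45% w/v (2-hydroxypropyl)-β-cyclodextrin vehicle for 48 h. MTT 4 h, formazan solubilized in DMSO, absorbance 540 nm. Percent recovery versus vehicle-only; IC50 derived; at least three independent experiments.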

[30] = Selectivity index, ratio of IC50 for human A549 cells to MIC for Enterococcus faecium
[31] = Selectivity index, ratio of IC50 for human A549 cells to MIC for Staphylococcus aureus
[32] = Selectivity index, ratio of IC50 for human A549 cells to MIC for Klebsiella pneumoniae
[33] = Selectivity index, ratio of IC50 for human A549 cells to MIC for Acinetobacter baumannii
[34] = Selectivity index, ratio of IC50 for human A549 cells to MIC for Pseudomonas aeruginosa
[35] = Selectivity index, ratio of IC50 for human A549 cells to MIC for Enterobacter cloacae
[36] = Cytotoxicity against human A549 cells assessed as cell viability recovery at 45 uM after 48 hrs by MTT assay; assay type: cell-based; settings: read-out: Activity; in short: as §5
[37] = Cytotoxicity against human A549 cells assessed as cell viability recovery up to 225 uM after 48 hrs by MTT assay; assay type: cell-based; settings: read-out: Activity; in short: as §5
[38] = Induction of hemolysis in human RBC at 10 uM incubated for 15 mins; assay type: cell-based, Erythrocyte; settings: red blood cells, read-out: Activity
In short: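 Human RBCs from whole blood, resuspended 20% v/v in HA buffer (NaCl, CaCl2), compound 10 μM, 15 min at 37°C. Centrifuged 5,500 g for 1 min, supernatant OD543 read. Percent hemolysis against DMF vehicle (0%) and 1.0% Triton X-100 (100%); triplicate.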

[39] = tested on: Enterococcus faecium; test: Induction of spontaneous mutation in Enterococcus faecium at 2 to 10 MIC; assay type: functional, organism-based
[40] = tested on: Staphylococcus aureus; test: Induction of spontaneous mutation in Staphylococcus aureus at 2 to 10 MIC; assay type: functional, organism-based
[41] = tested on: Klebsiella pneumoniae; test: Induction of spontaneous mutation in Klebsiella pneumoniae at 2 to 10 MIC; assay type: functional, organism-based
[42] = tested on: Acinetobacter baumannii; test: Induction of spontaneous mutation in Acinetobacter baumannii at 2 to 10 MIC; assay type: functional, organism-based
[43] = tested on: Pseudomonas aeruginosa; test: Induction of spontaneous mutation in Pseudomonas aeruginosa at 2 to 10 MIC; assay type: functional, organism-based; settings: 2 to 10 x MIC
[44] = tested on: Enterobacter cloacae; test: Induction of spontaneous mutation in Enterobacter cloacae at 2 to 10 MIC; assay type: functional, organism-based
[45] = tested on: Staphylococcus aureus; test: Ratio of MIC for Staphylococcus aureus measured after 8 cycle passage to MIC for wild type Staphylococcus aureus; assay type: functional
[46] = tested on: Klebsiella pneumoniae; test: Ratio of MIC for Klebsiella pneumoniae measured after 8 cycle passage to MIC for wild type Klebsiella pneumoniae; assay type: functional
[47] = tested on: Acinetobacter baumannii; test: Ratio of MIC for Acinetobacter baumannii measured after 8 cycle passage to MIC for wild type Acinetobacter baumannii; assay type: functional
[48] = tested on: Enterobacter cloacae; test: Ratio of MIC for Enterobacter cloacae measured after 8 cycle passage to MIC for wild type Enterobacter cloacae; assay type: functional
[49] = tested on: Staphylococcus aureus; test: Antimicrobial activity against Staphylococcus aureus USA300 strain FPR3757 infected in mouse model of lethal peritonitis assessed as mouse survival at 2 uM, im dosed 1 hr post infection and measured after 5 days post infection; assay type: functional, organism-based
In short: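 Mice, six per group, infected i.p. with 1 × 10^8 CFU ml−1 S. aureus USA300 FPR3757 in PBS with 5% mucin. Compound given i.m. at 2 μM 1 h later; vehicle 45% w/v (2-hydroxypropyl)-β-cyclodextrin in water i.v.; vancomycin i.v. as control. Monitored twice daily for 5 days, pre-moribund animals euthanized. Survival compared by log-rank test.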

[50] = tested on: Staphylococcus aureus; test: Bactericidal activity against methicillin-resistant Staphylococcus aureus assessed as cell survival recovery at 0.001% measured after drug wash out after 120 mins by time kill assay; assay type: functional; in short: as §3
[51] = tested on: Staphylococcus aureus; test: Effect on bacterial density of methicillin-resistant Staphylococcus aureus at 200 uM measured over 2 hrs period by time kill assay; assay type: functional, organism-based
[52] = tested on: Staphylococcus aureus; test: Bactericidal activity against methicillin-resistant Staphylococcus aureus assessed as cell survival recovery at 200 uM measured after drug wash out after 120 mins by time kill assay; assay type: functional; settings: 2 h; in short: as §3

CCCCCCCN1C(=N)N(CCCC[C@H]2CNC(=N)N2CCc2cccc(C(F)(F)F)c2)C[C@@H]1CC1CCCCC1
growth inhibition (GI) [1]: Active | growth inhibition (GI) [2]: Active | growth inhibition (GI) [3]: Active | growth inhibition (GI) [4]: Active | growth inhibition (GI) [5]: Active | growth inhibition (GI) [6]: Active | MIC [7]: 1.5 µM | MIC [8]: 1.5 µM | MIC [9]: 1.5 µM | MIC [10]: 1.5 µM | MIC [11]: 1.5 µM | MIC [12]: 1.5 µM | growth inhibition (GI) [13]: Active | MBC90 [14]: 3.3 µM (≈ 1.95 µg/mL) | MBC90 [15]: 3.3 µM (≈ 1.95 µg/mL) | MBC90 [16]: 2.2 µM (≈ 1.3 µg/mL) | MBC90 [17]: 3.2 µM (≈ 1.89 µg/mL) | MBC90 [18]: 14 µM (≈ 8.27 µg/mL) | MBC90 [19]: 6.4 µM (≈ 3.78 µg/mL) | Activity [20]: inactive | Survival [21]: 0.2% | fold change (FC) [22]: 2.5 | MBEC50 [23]: 26 µM | MBEC50 [24]: 4.4 µM | MBEC50 [25]: 4.8 µM | MBEC50 [26]: 13 µM | MBEC50 [27]: 46 µM | MBEC50 [28]: 15 µM | IC50 [29]: 66 µM | Selectivity Index [30]: 43 | Selectivity Index [31]: 43 | Selectivity Index [32]: 43 | Selectivity Index [33]: 43 | Selectivity Index [34]: 43 | Selectivity Index [35]: 43 | viability at 48 h, 45 µM [36]: > 60% | viability at 48 h [37]: ≥ 33% | hemolysis at 0.25 h, 10 µM [38]: 0.34% | Activity [39]: inactive | Activity [40]: inactive | Activity [41]: inactive | Activity [42]: inactive | Activity [43]: inactive | Activity [44]: inactive | Ratio [45]: 4 | Ratio [46]: <=8 | Ratio [47]: <=8 | Ratio [48]: <=8 | Activity [49]: Active

CC(C)(C)CC(C)(C)c1ccc(OCCOCC[N+](C)(C)Cc2ccccc2)cc1.[Cl-] [BENZETHONIUM CHLORIDE]
Survival [50]: 0%

C[C@H]1c2cccc(O)c2C(=O)C2=C(O)[C@]3(O)C(=O)C(C(N)=O)=C(O)[C@@H](N(C)C)[C@@H]3[C@@H](O)[C@@H]21 [DOXYCYCLINE]
Activity [51]: inactive | survival at 200 µM [52]: 92%
